Compound activity as filed in PubChem.
AP complement: alternative complement pathway inhibitors, primary screen, biochemical, ELISA, human serum, orthogonally pooled compounds; LPS-coated ELISA, C3 deposition; tested in compound mixtures; inhibition, % at 5 µM; 62,000 tested, 0.08% active; AID 1235, 2008;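 active = inhibition above 30% in each of the two pooled mixtures holding the compound, so the lower value exceeds 30%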;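 note: 0% = serum in Mg-EGTA without compound and 100% = EDTA serum blank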
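Assay system: Human serum alternative complement pathway, C3 deposition on LPS-coated wells | Incubation: 1 h serum-compound exposure at 37 °C | Doses: 5 µM per compound in ten-compound mixtures | Read-out: Percent inhibition | Technique: ELISA with HRP anti-human C3 antibody, TMB substrate, absorbance 450 nm | Replication: Two pool placements per compound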
SF1 activator: activators of human SF-1, primary screen, cell-based, CHO-K1, Gal4-SF-1 LBD, luciferase luminescence | 65,000 tested, 1.9% active | AID 522, 2006 | Steroidogenic factor 1 (Homo sapiens), Q13285 | activation, % at 10 µM | CHO-K1 Gal4-SF-1 LBD luciferase reporter; % increase over DMSO SF-1-specific signal;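 active = activation above the mean activation of all tested compounds plus 3 SD, cut at about 50% in these data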
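Assay system: CHO-K1 cells co-transfected with Gal4 DBD–human SF-1 LBD, 5xGal4 luciferase reporter; doses: 10 µM only; incubation: 20 h compound exposure at 37 °C after 1 h cell settling; signal: luciferase light emission; evaluation: percent activation versus DMSO; repeats: one test per compound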
HePTP inh: inhibitors of human HePTP phosphatase, primary screen, biochemical, absorbance, leukemia target; 110,000 tested, 0.64% active; recombinant HePTP phosphatase activity, OD absorbance; Tyrosine-protein phosphatase non-receptor type 7 (Homo sapiens), P35236; inhibition, % at 20 µM; in the data active = inhibition above about 50%;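 note: plate controls were vehicle for no effect and reference inhibitor for full effect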
E coli RNAP: E. coli RNAP inhibitors, biochemical; 62,000 tested, 0.2% active; inhibition, %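 (tested at 10 µM)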; AID 559, 2006; DNA-directed RNA polymerase subunit beta (Escherichia coli (strain K12)), P0A8V2; E. coli RNA polymerase, fluorescence transcription assay; in the data active = inhibition above about 20%;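 note: 0% = enzyme without compound and 100% = no enzyme blank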
RORA act: activators of orphan receptor RORA, primary screen, cell-based, luminescence | 65,000 tested, 1.5% active | AID 560, 2006 | activation, % at 10 µM | CHO-K1 Gal4-RORA LBD luciferase reporter; percent increase over mock-subtracted basal signal | Nuclear receptor ROR-alpha (Homo sapiens), P35398;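 active = activation above the mean of all tested compounds plus 3 SD, cut at about 49% in these data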;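 note: 0% = DMSO-treated RORA cells and 100% = added signal equal to DMSO minus mock-transfected cells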
Target sequence (P35398 whole entry, looked up, the tested form may be a part): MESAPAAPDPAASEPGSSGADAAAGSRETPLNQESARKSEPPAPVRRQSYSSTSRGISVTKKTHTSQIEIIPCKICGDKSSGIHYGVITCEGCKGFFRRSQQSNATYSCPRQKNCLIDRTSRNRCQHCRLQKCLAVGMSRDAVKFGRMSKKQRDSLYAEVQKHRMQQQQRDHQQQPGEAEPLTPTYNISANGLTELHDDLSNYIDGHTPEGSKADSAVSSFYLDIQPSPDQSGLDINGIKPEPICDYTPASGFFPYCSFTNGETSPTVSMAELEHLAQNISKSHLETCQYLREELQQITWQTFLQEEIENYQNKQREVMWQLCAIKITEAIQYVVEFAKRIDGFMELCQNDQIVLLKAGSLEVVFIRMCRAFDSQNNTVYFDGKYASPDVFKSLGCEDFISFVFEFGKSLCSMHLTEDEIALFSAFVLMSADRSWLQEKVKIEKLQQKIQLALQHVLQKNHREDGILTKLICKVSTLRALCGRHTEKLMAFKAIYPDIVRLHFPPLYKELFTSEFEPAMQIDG
MMP13 inh: human MMP13 inhibitors, primary screen, biochemical, FRET peptide cleavage | MMP-13 fTHP FRET cleavage, Mca fluorescence | inhibition, % at 4 µM | 65,000 tested, 0.07% active | Collagenase 3 (Homo sapiens), P45452;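 active = inhibition above the mean of compound-free control plate wells plus 3 SD, cut at about 14% in these data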;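 note: 0% = DMSO wells and 100% = wells with reference MMP-13 inhibitor after basal subtraction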
An asterisk follows results filed as active; i = inactive; . = not tested or not shown. Hits are enriched below; roughly 2.4% of the tested compounds scored in any of these assays.

SMILES	AP complement	SF1 activator	HePTP inh	E coli RNAP	RORA act	MMP13 inh
C=CCN1C(=O)/C(=C\c2ccc(-c3cc([N+](=O)[O-])ccc3C)o2)C(=O)NC1=S	.	.	102*	.	.	.
O=C(CCn1c(=O)sc2ccccc21)Nc1nccs1	10	27	0	0	53*	-1
Cn1c(SCc2ccc(C#N)cc2Cl)nc2ccccc21	-7	37	-3	6	82*	-8
O=C1NN(c2ccccc2)C(=O)/C1=C/c1ccc(Br)o1	.	.	102*	.	.	.
Cc1csc2ncc(C(=O)Nc3ccccc3F)c(=O)n12	11	50*	8	2	40	2
O=C(NC1CCCCC1)c1ccc(N2CCCC2=O)cc1	17	40	0	1	29	0
COc1cc(C(=O)Nc2nc3ccc4ccccc4c3s2)cc(OC)c1OC	.	.	-3	.	.	.
Brc1ccc(-c2nc(-c3ccncc3)no2)cc1	.	.	7	.	.	.
COCCCNS(=O)(=O)c1ccc(OC)cc1	.	.	98*	.	.	.
O=C(O)c1cc(-c2ccco2)nc2ccccc12	-5	9	9	-2	3	-22
CC1CCCCN1C(=O)C1CC(c2ccc(F)cc2)=NO1 (configuration not stated)	9	63*	8	2	49*	1
Cc1ccccc1/C=N/N1CCN(Cc2ccc(Cl)cc2)CC1	.	.	105*	.	.	.
O=C(NC1CCCCCC1)c1ccc(N2CCCC2=O)cc1	7	54*	-5	-5	29	0
CCn1c(-c2ccc(N(C)C)cc2)nc2ccccc21	-3	19	3	8	88*	-455
Cc1ccc(C(C)C)c(OCC(=O)Nc2ccc(-c3nc4ncccc4o3)cc2)c1	.	.	6	.	.	.
CCOc1ccc(C(=O)Nc2ccc(-c3nc4ccccc4o3)c(O)c2)cc1[N+](=O)[O-]	.	.	104*	.	.	.
CCC1=NN2C(=N)/C(=C/c3ccc(OCc4ccc(Br)cc4)c(OC)c3)C(=O)N=C2S1	.	.	101*	.	.	.
O=C(NCc1ccco1)c1cc(-c2ccccc2)on1	8	32	10	6	38	1
O=S(=O)(Nc1ccc(-c2nc3cccnc3s2)cc1)c1cccs1	24	45	0	-126	34	i
O=C(COc1ccc2ccccc2c1)NCc1ccc(Cl)cc1	.	.	3	.	.	.
O=C(COc1ccc2ccccc2c1)N/N=C\c1cc(O)c(O)c(Br)c1	.	.	2	.	.	.
C/C(=N/NC(=O)c1cccc(Br)c1)c1ccccc1O	.	.	-4	.	.	.
CS(=O)(=O)NCCNc1ccc([N+](=O)[O-])cc1	.	.	-4	.	.	.
COc1ccc(/C=C/C(=O)NCc2ccc(Cl)cc2)cc1OC	.	.	-21	.	.	.
CC1(C)CC(=O)C(C=Nc2ccccc2)=C(O)C1	21	64*	2	5	6	1
SMILES	AP complement	SF1 activator	HePTP inh	E coli RNAP	RORA act	MMP13 inh
CC(NS(=O)(=O)c1ccc(F)cc1)C(c1cccs1)N1CCN(C)CC1 (configuration not stated)	-9	8	4	21*	-3	4
O=C(CCCN1C(=O)/C(=C/c2ccc(F)cc2)SC1=S)Nc1ccc(C(=O)O)cc1	.	.	102*	.	.	.
COc1ccccc1Nc1nc(N)nc(-c2cc3ccccc3o2)n1	2	13	-1	2	39	-3
Cc1onc(-c2ccccc2)c1C(=O)Nc1ccc([N+](=O)[O-])cc1Br	.	.	104*	.	.	.
Cc1ccc(/C=C/C(=O)Nc2nc(-c3ccccc3)c(C)s2)cc1	.	.	-17	.	.	.
COc1ccc(CN2CCN(C3CCCC3)CC2)c(OC)c1OC	.	.	3	.	.	.
CCCC1(CCC)NC(=O)N(CC(=O)Nc2cccc(OC)c2)C1=O	7	1	13	40*	-13	0
O=C(Nc1cccc2ccccc12)N1CCCCCC1	.	.	-2	.	.	.
Cc1ccccc1C(=O)NNC(=O)c1ccccn1	.	.	10	.	.	.
CC(=O)NS(=O)(=O)c1ccc(NC(=O)c2ccc([N+](=O)[O-])cc2[N+](=O)[O-])cc1	.	.	70*	.	.	.
O=C(NCc1nc2ccccc2[nH]1)c1cccs1	21	14	-1	-2	2	3
Nc1ccc(C(=O)Nc2nc3ccccc3s2)cc1	22	.	1	7	.	.
CC(C)Oc1ccc(C(=O)Nc2nc3ccccc3s2)cc1	.	.	96*	.	.	.
COC(=O)c1cn(C(=O)c2ccc(C)c([N+](=O)[O-])c2)c2ccccc12	.	.	7	.	.	.
CC1(C)CC(N=Cc2c(-c3ccccc3)[nH]n(-c3nc4ccccc4s3)c2=O)CC(C)(C)N1	.	.	2	.	.	.
O=C(O)CN1C(=O)/C(=N/N2C(=O)CSC2=S)c2ccccc21	.	.	63*	.	.	.
CC(=O)N1C(=O)C(=C2C=C(C)OC(C)=C2)c2ccccc21	-17	-9	2	8	2	7
CC(/C=N\NC(=O)c1cc(C(C)(C)C)[nH]n1)=C\c1ccccc1	.	.	8	.	.	.
CNC(=O)c1cc2ccccc2o1	19	14	8	3	0	1
O=C1NN(c2ccccc2)C(=O)/C1=C/c1ccc([N+](=O)[O-])o1	.	.	103*	.	.	.
Cc1ccc(-c2cc(C(=O)NC3=NCCS3)c3cc(Br)ccc3n2)o1	2	2	16	4	10	2
CCC1CCCCN1C(=O)CSc1nnc(-c2ccco2)o1 (configuration not stated)	-4	52*	4	6	49*	-10
O=C(Nc1ccc2oc(-c3ccccc3)nc2c1)c1cccnc1	.	71*	1	.	71*	7
O=C(NCC1CCCO1)c1cc(-c2ccccc2)on1 (configuration not stated)	7	68*	12	10	91*	5
O=C(Nc1ccccc1C(=O)NCc1ccco1)c1ccccc1Br	.	.	-4	.	.	.
SMILES	AP complement	SF1 activator	HePTP inh	E coli RNAP	RORA act	MMP13 inh
COc1cc(/C=c2\sc3nc4ccccc4n3c2=O)cc(I)c1OCC(=O)O	.	.	75*	.	.	.
CN(C)/C=N/c1cnc(C(=O)c2ccc(Cl)cc2)n1C	-1	48	0	4	76*	2
COc1cc(C2C3=C(CC(C)(C)CC3=O)OC3=C2C(=O)CC(C)(C)C3)cc(Br)c1OC	.	.	2	.	.	.
O=C(COc1ccc(F)cc1Br)N1CCc2ccccc21	14	51*	12	3	30	-5
Cc1cccc(NC(=O)c2ccc(C(=O)Nc3cccc(C)n3)cc2)n1	.	.	-9	.	.	.
O=C(c1ccc2c(c1)c(=O)oc1ccccc12)N1CCCCC1	12	42	2	2	50*	0
C/C(N)=C(/C#N)C(=O)COC(=O)c1cc(C)n(-c2ccc(F)cc2)c1C	10	65*	2	10	67*	-2
CC1CC(N(c2ccccc2)S(=O)(=O)c2ccc(Cl)cc2)c2ccccc2N1 (configuration not stated)	.	.	-5	.	.	.
Cn1c(-c2nc3ccccc3n2C)nc2ccccc21	.	.	-9	.	.	.
c1ccc2c(c1)oc1c(NCc3ccc4c(c3)OCO4)ncnc12	-3	6	-4	.	11	1
Cc1ccc2c(c1)c1c3n2CCCNC3CCC1 (configuration not stated)	-5	8	1	6	54*	-2
CN(C)c1ccc(NC(=O)CCCc2ccccc2)cc1	7	40	4	8	50*	-2
